Results from ChEMBL document CHEMBL4251558, “Synthesis and preliminary antiproliferative activity of new pteridin-7(8H)-one derivatives” (Eur J Med Chem, 2018).

Tests used:
Type in all cases: functional, cell-based
MKN-45 = assay: Antiproliferative activity against human MKN45 cells assessed as decrease in cell viability after 48 hrs by MTT assay; details: MKN-45, 48 h
Method in brief: (§1)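 Cells in exponential growth seeded at 3000 per well and allowed 24 h. Medium then replaced with fresh medium holding a range of compound concentrations, followed by 48 h incubation. Viability read by MTT at 570 nm. IC50 is the concentration giving 50% inhibition of proliferation, reported as mean ± SD of three independent experiments.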

MGC-803 = assay: Antiproliferative activity against human MGC803 cells assessed as decrease in cell viability after 48 hrs by MTT assay; details: MGC-803, 48 h; method in brief: as §1
ECa-109 cell line = assay: Antiproliferative activity against human EC109 cells assessed as decrease in cell viability after 48 hrs by MTT assay; details: ECa-109, 48 h; method in brief: as §1
NCI-H1650 = assay: Antiproliferative activity against human NCI-H1650 cells assessed as decrease in cell viability after 48 hrs by MTT assay; details: NCI-H1650, 48 h; method in brief: as §1

SMILES	IC50 (MKN-45) [µM]	IC50 (MGC-803) [µM]	IC50 (NCI-H1650) [µM]	IC50 (ECa-109 cell line) [µM]
CN1CCN(c2ncnc3c2ncc(=O)n3Cc2ccccc2)CC1	> 64	> 64	> 64	41.7
Cc1nc(N2CCN(C)CC2)c2ncc(=O)n(Cc3ccccc3)c2n1	> 64	> 64	> 64	39
CCCSc1nc(N2CCN(C)CC2)c2ncc(=O)n(CCCc3ccccc3)c2n1	9.97	13.8	> 64	18.3
CCCSc1nc(N2CCSCC2)c2ncc(=O)n(Cc3ccccc3)c2n1	> 64	34.7	54.8	> 64
CCCSc1nc(NCc2ccccc2)c2ncc(=O)n(Cc3ccccc3)c2n1	> 64	46.6	> 64	> 64
CCCSc1nc(N2CCN(C)CC2)c2ncc(=O)n(Cc3cccs3)c2n1	11.3	16.4	> 64	19.7

Further compounds by falling IC50 (MKN-45), results first:

IC50 (MKN-45) [µM]	IC50 (MGC-803) [µM]	IC50 (NCI-H1650) [µM]	SMILES	IC50 (ECa-109 cell line) [µM]
23.3	43.7	> 64	CCCSc1nc(NC2CC2)c2ncc(=O)n(Cc3ccccc3)c2n1	29.7
17.9	53.7	51.8	CCCSc1nc(N2CCN(C)CC2)c2ncc(=O)n(CC3CCCCC3)c2n1	> 64
14.2	15	36.9	CCCSc1nc(Nc2cc(OC)c(OC)c(OC)c2)c2ncc(=O)n(Cc3ccccc3)c2n1	38.7
